By IC50 is commonly meant the concentration needed to halve the response being measured. The term Ki denotes the equilibrium dissociation constant of an inhibitor or competing ligand from its target. What is called Papp is a coefficient for how fast a substance crosses the barrier. High values mean ready permeation, low ones poor permeation.

Data set [1] deals with T1, Recombinant human MAO-A (Homo sapiens, UniProt P21397).
T1 sequence (P21397 1-527): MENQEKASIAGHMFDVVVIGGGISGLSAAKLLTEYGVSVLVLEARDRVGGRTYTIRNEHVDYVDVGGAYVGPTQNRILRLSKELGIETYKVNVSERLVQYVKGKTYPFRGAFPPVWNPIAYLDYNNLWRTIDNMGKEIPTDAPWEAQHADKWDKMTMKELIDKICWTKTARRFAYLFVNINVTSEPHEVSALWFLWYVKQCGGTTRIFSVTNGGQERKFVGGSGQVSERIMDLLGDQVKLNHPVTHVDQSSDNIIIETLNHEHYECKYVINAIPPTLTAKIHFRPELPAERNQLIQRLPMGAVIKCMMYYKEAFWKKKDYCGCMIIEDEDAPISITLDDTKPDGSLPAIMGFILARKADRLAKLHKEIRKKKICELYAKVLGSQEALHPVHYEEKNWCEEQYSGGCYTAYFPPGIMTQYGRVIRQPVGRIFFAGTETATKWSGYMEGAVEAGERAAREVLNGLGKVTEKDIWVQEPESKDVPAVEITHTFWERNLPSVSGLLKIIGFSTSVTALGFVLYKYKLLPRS
Put plainly: MAO-A inhibition enzyme assay. It is filed as biochemical. Particulars: for remaining activity at 10 µM: read-out: residual activities at 10 μM (%) MAO-A.

The target of data set [2] is T2, Recombinant human MAO-B (Homo sapiens, UniProt P27338).
T2 sequence (P27338 1-520): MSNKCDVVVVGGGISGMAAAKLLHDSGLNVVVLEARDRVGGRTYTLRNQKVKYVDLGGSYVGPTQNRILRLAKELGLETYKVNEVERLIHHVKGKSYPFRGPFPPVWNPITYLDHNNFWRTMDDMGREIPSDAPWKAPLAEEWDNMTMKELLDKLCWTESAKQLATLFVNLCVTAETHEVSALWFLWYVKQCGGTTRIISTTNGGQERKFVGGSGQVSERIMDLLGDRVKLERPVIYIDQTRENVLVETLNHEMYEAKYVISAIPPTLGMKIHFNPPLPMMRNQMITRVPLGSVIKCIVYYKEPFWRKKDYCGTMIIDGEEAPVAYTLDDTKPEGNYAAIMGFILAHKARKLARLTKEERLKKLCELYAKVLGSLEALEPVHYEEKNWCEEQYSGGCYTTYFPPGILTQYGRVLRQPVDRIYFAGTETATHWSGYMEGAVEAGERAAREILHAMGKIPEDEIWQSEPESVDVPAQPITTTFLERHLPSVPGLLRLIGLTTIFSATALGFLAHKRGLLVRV
As to the kind of experiment: MAO-B inhibition enzyme assay. The data set is classed as biochemical. Particulars: for remaining activity at 10 µM: read-out: residual activities at 10 μM (%) MAO-B; for SI (selectivity index): IC50 for MAO-A / IC50 for MAO-B.

For data set [3], the target named is T2, Recombinant human MAO-B. Put plainly: MAO-B enzyme kinetics. The data set is classed as biochemical. As to conditions: for type of MAO-B inhibition: Lineweaver-Burk plot. A digest of the protocol:
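Recombinant human MAO-B in 50 mM sodium phosphate (pH 7.2), 25 °C, 30 min. Benzylamine was the substrate, tested at five concentrations, and product formation was followed continuously as absorbance change at 250 nm. Reactions were started by adding substrate to the enzyme mixture, with three inhibitor conditions per test compound. Inhibition type came from Lineweaver–Burk plots and Ki from secondary plots.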

Data set [4] deals with T2, Recombinant human MAO-B. As to the kind of experiment: Reversibility of MAO-B inhibition by dialysis. It is filed as biochemical. Particulars: dialysis method.
The nature of data set [5]: BBB permeability assay. It is filed as in vitro ADME. Particulars: for Papp / prediction (BBB permeation): PAMPA; for prediction (BBB permeation): class from Pe. The procedure, abridged:
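Passive BBB permeation is estimated with a non-cell PAMPA: a filter membrane (0.45 µm pore, 125 µm thick) soaked in n-dodecane sits between donor and acceptor wells. Test compound stocks (10 mM in DMSO, kept at 0 °C) are diluted in buffer to final 1, 0.1 and 0.01 mM, with DMSO below 1% (v/v). Pe is calculated from donor and receptor absorbance, filter area (0.45 cm²), compartment volumes and time.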

In the case of `O=C(NN=Cc1ccc(Cl)cc1)c1ccccc1` [ACH1], in data set [1], the 50% inhibitory concentration (IC50) is over 40 µM and the remaining activity at 10 µM turned out to be 96 ± 8.49%. In data set [2], the IC50 came to 0.36 ± 0.04 µM and the remaining activity at 10 µM stood at 10.7 ± 2.52%.

On to `O=C(NN=Cc1ccc(Br)cc1)c1ccccc1` [ACH2], for which the IC50 was over 40 µM in data set [1] and 1.65 ± 0.21 µM in data set [2]. Moreover, the figures for the remaining activity at 10 µM in data set [1] and in data set [2] were 131 ± 2.9% and 30.2 ± 0.95%, respectively.

For the molecule `O=C(NN=Cc1ccc(F)cc1)c1ccccc1` [ACH3], in data set [1], the IC50 is over 40 µM and the remaining activity at 10 µM was 109 ± 7.07%. Moreover, in data set [2], the IC50 turned out to be 0.22 ± 0.02 µM and the remaining activity at 10 µM came out at 7.08 ± 1.25%.

`O=C(NN=Cc1ccc(Cl)cc1)c1ccc(Cl)cc1` [ACH4]: in data set [1], the IC50 was over 40 µM and the remaining activity at 10 µM was 92.1 ± 1.86%. In addition, in data set [2], the IC50 worked out at 0.37 ± 0.006 µM, the “SI (selectivity index)” value is on record as over 108.11 and the remaining activity at 10 µM worked out at 20.2 ± 1.68%.

On to `O=C(NN=Cc1ccc(Br)cc1)c1ccc(Cl)cc1` [ACH5], for which, in data set [1], the IC50 was over 40 µM and the remaining activity at 10 µM was 70.6 ± 4.16%. Also, in data set [2], the IC50 was found to be 1.54 ± 0.04 µM, the “SI (selectivity index)” value is recorded as over 25.97 and the remaining activity at 10 µM is 35.8 ± 1.88%.

Consider `O=C(NN=Cc1ccc(F)cc1)c1ccc(Cl)cc1` [ACH6], for which, in data set [1], the IC50 was over 40 µM and the remaining activity at 10 µM was determined as 117 ± 1.86%. In data set [2], the IC50 is 8 ± 0.037 µM, the “SI (selectivity index)” value was over 5.00 and the remaining activity at 10 µM came out at 46.4 ± 1.68%.

For the molecule `O=C(NN=Cc1ccccc1)c1ccc(Cl)cc1` [ACH7], in data set [1], the IC50 is over 40 µM and the remaining activity at 10 µM was 127 ± 3.48%. Besides, in data set [2], the IC50 was 12.8 ± 0.026 µM, the “SI (selectivity index)” value is given as over 3.13 and the remaining activity at 10 µM is 43.5 ± 4.56%.

For the molecule `O=C(NN=Cc1ccc(Cl)cc1)c1ccc(Br)cc1` [ACH8], in data set [1], the IC50 worked out at 20.2 ± 0.57 µM and the remaining activity at 10 µM was 59.6 ± 3.12%. Moreover, in data set [2], the IC50 was determined as 0.2 ± 0.09 µM, the “SI (selectivity index)” value stood at 101.10 and the remaining activity at 10 µM came to 18.3 ± 3.45%.

For `O=C(NN=Cc1ccc(Br)cc1)c1ccc(Br)cc1` [ACH9], in data set [1], the IC50 is over 40 µM and the remaining activity at 10 µM came out at 101 ± 1.86%. Besides, in data set [2], the IC50 was over 40 µM and the remaining activity at 10 µM was 98.2%.

As to `O=C(NN=Cc1ccc(F)cc1)c1ccc(Br)cc1` [ACH10], in data set [1], the IC50 came to 23.4 ± 0.56 µM and the remaining activity at 10 µM was determined as 61.8 ± 6.24%. Also, in data set [2], the IC50 is 0.14 ± 0.011 µM, the “SI (selectivity index)” value was 167.29 and the remaining activity at 10 µM came to 11.7 ± 1.42%. In addition, in data set [3], the Ki stood at 0.097 ± 0.0021 µM and the “type of MAO-B inhibition” value was “competitive MAO-B inhibitors”. Besides, the “reversibility of MAO-B inhibition” value in data set [4] is “reversible inhibitors of MAO-B”. Moreover, in data set [5], the Papp turned out to be 5.12 ×10⁻⁶ cm/s and the “prediction (BBB permeation)” value is “CNS+ (Pe > 4.00 × 10^–6 cm/s: CNS+ (high permeation))”.

With `O=C(NN=Cc1ccccc1)c1ccc(Br)cc1` [ACH11], in data set [1], the 50% inhibitory concentration (IC50) was over 40 µM and the remaining activity at 10 µM came out at 102 ± 4.64%. In data set [2], the IC50 was found to be 5.2 ± 0.056 µM, the “SI (selectivity index)” value was over 7.69 and the remaining activity at 10 µM came to 39 ± 5.61%.

Take `O=C(NN=Cc1ccc(Cl)cc1)c1ccc(F)cc1` [ACH12]: in data set [1], the IC50 was determined as 4.85 ± 0.83 µM and the remaining activity at 10 µM amounted to 37.6 ± 2.24%. In data set [2], the IC50 stood at 5.6 ± 0.1 µM, the “SI (selectivity index)” value was determined as 0.87 and the remaining activity at 10 µM was 33.8%.

With `O=C(NN=Cc1ccc(Br)cc1)c1ccc(F)cc1` [ACH13], in data set [1], the IC50 was 11.6 ± 0.07 µM and the remaining activity at 10 µM stood at 38.5 ± 5.44%. Besides, in data set [2], the IC50 worked out at 0.18 ± 0.01 µM, the “SI (selectivity index)” value was 64.44 and the remaining activity at 10 µM was -50.9%.

Consider `O=C(NN=Cc1ccc(F)cc1)c1ccc(F)cc1` [ACH14], for which, in data set [1], the IC50 amounted to 19.6 ± 1.41 µM and the remaining activity at 10 µM was determined as 63.8 ± 1.76%. In addition, in data set [2], the IC50 was 0.15 ± 0.02 µM, the “SI (selectivity index)” value stood at 130.47 and the remaining activity at 10 µM is -14.4%. For the same molecule, in data set [3], the Ki came out at 0.1 ± 0.038 µM and the “type of MAO-B inhibition” value is on record as “competitive MAO-B inhibitors”. Moreover, the “reversibility of MAO-B inhibition” value in data set [4] is recorded as “reversible inhibitors of MAO-B”. In addition, in data set [5], the Papp turned out to be 4.98 ×10⁻⁶ cm/s and the “prediction (BBB permeation)” value is given as “CNS+ (Pe > 4.00 × 10^–6 cm/s: CNS+ (high permeation))”.

As for `C#CCN(C)[C@H](C)Cc1ccccc1` [selegiline, reference compound], the “Pe (cm/s)” value in data set [5] (PAMPA effective permeability) is given as 5.69 ± 0.04 cm/s. In data set [5], the “prediction (BBB permeation)” value is “CNS+ (Pe > 4.00 × 10^–6 cm/s: CNS+ (high permeation))”.

(Values after article PMC10733988 (ACS Omega, 2023).)
